{"source": "ChEMBL document CHEMBL1149634", "about": "“1-Acylthiosemicarbazides, 1,2,4-triazole-5(4H)-thiones, 1,3,4-thiadiazoles and hydrazones containing 5-methyl-2-benzoxazolinones: synthesis, analgesic-anti-inflammatory and antimicrobial activities” (2007)", "key": {"[1]": {"system": "Mus musculus", "experiment": "Antiinflammatory activity against carrageenan-induced hind paw oedema in mouse assessed as swelling thickness at 50 mg/kg, po after 270 mins", "format": "functional", "procedure,_shortened": "(§1)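 Fasted mice (n = 5–6) were dosed orally with the sample in 0.5% CMC/water. One hour later, carrageenan (0.5 mg/25 µl in 154 mM saline) was injected subplantar into the right hind paw. The right-minus-left footpad thickness difference was measured with dial gauge callipers every 90 min over 6 h. Inhibition % is calculated versus vehicle control; mean ± SEM, Student's t test.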"}, "[2]": {"system": "Staphylococcus aureus", "experiment": "Antibacterial activity against Staphylococcus aureus ATCC 29213 after 24 hrs by broth microdilution test", "format": "functional", "conditions": "ATCC 29213, 24 h", "procedure,_shortened": "(§2)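 NCCLS broth microdilution in Mueller-Hinton broth with an inoculum of 5 × 10^5 cfu/mL. Compounds were dissolved in DMSO, diluted in sterile water, and tested as twofold dilutions from 512 to 0.5 µg/mL. Plates were incubated at 35 °C for 24 h. MIC is the lowest concentration preventing visible growth.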"}, "[3]": {"system": "Mus musculus", "experiment": "Antiinflammatory activity against carrageenan-induced hind paw oedema in mouse assessed as swelling thickness at 100 mg/kg, po after 270 mins", "format": "functional", "procedure,_shortened": "as §1"}, "[4]": {"system": "Mus musculus", "experiment": "Antiinflammatory activity against carrageenan-induced hind paw oedema in mouse assessed as swelling thickness at 200 mg/kg, po after 360 mins", "format": "functional", "procedure,_shortened": "as §1"}, "[5]": {"system": "Mus musculus", "experiment": "Antiinflammatory activity against carrageenan-induced hind paw oedema in mouse assessed as inhibition of swelling thickness at 100 mg/kg, po after 90 mins", "format": "functional", "conditions": "1.5 h", "procedure,_shortened": "as §1"}, "[6]": {"system": "Candida albicans", "experiment": "Antifungal activity against Candida albicans ATCC 90028 after 48 hrs by broth microdilution test", "format": "functional", "conditions": "ATCC 90028, 48 h", "procedure,_shortened": "(§3)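 Yeasts tested by NCCLS M27-A broth microdilution in RPMI 1640 (with L-glutamine, without sodium bicarbonate) with an inoculum of 0.5–2.5 × 10^3 cfu/mL. Compounds were prepared from DMSO solution diluted in water as twofold dilutions from 512 to 0.5 µg/mL. Plates were incubated at 35 °C for 48 h. MIC is the lowest concentration giving no visible growth.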"}, "[7]": {"system": "Mus musculus", "experiment": "Antiinflammatory activity against carrageenan-induced hind paw oedema in mouse assessed as swelling thickness at 200 mg/kg, po after 270 mins", "format": "functional", "procedure,_shortened": "as §1"}, "[8]": {"system": "Mus musculus", "experiment": "Analgesic activity in mouse assessed as inhibition of hind paw lick at 100 mg/kg, ip by hot plate test", "format": "functional", "conditions": "route intraperitoneal"}, "[9]": {"system": "Candida parapsilosis", "experiment": "Antifungal activity against Candida parapsilosis ATCC 22019 after 48 hrs by broth microdilution test", "format": "functional", "conditions": "Lodderomyces parapsilosis, ATCC 22019, 48 h", "procedure,_shortened": "as §3"}, "[10]": {"system": "Pseudomonas aeruginosa", "experiment": "Antibacterial activity against Pseudomonas aeruginosa ATCC 27853 after 24 hrs by broth microdilution test", "format": "functional", "conditions": "ATCC 27853, 24 h", "procedure,_shortened": "as §2"}, "[11]": {"system": "Mus musculus", "experiment": "Antiinflammatory activity against carrageenan-induced hind paw oedema in mouse assessed as inhibition of swelling thickness at 100 mg/kg, po after 180 mins", "format": "functional", "conditions": "3 h", "procedure,_shortened": "as §1"}, "[12]": {"system": "Enterococcus faecalis", "experiment": "Antibacterial activity against Enterococcus faecalis ATCC 29212 after 24 hrs by broth microdilution test", "format": "functional", "conditions": "ATCC 29212, 24 h", "procedure,_shortened": "as §2"}, "[13]": {"system": "Mus musculus", "experiment": "Analgesic activity in mouse assessed as inhibition of acetic acid induced-abdominal writhing at 100 mg/kg, ip by Koster test", "format": "functional", "conditions": "Abdomen, route intraperitoneal"}, "[14]": {"system": "Mus musculus", "experiment": "Antiinflammatory activity against carrageenan-induced hind paw oedema in mouse assessed as swelling thickness at 50 mg/kg, po after 90 mins", "format": "functional", "procedure,_shortened": "as §1"}, "[15]": {"system": "Mus musculus", "experiment": "Antiinflammatory activity against carrageenan-induced hind paw oedema in mouse assessed as inhibition of swelling thickness at 100 mg/kg, po after 360 mins", "format": "functional", "conditions": "6 h", "procedure,_shortened": "as §1"}, "[16]": {"system": "Mus musculus", "experiment": "Antiinflammatory activity against carrageenan-induced hind paw oedema in mouse assessed as swelling thickness at 50 mg/kg, po after 360 mins", "format": "functional", "procedure,_shortened": "as §1"}, "[17]": {"system": "Mus musculus", "experiment": "Antiinflammatory activity against carrageenan-induced hind paw oedema in mouse assessed as inhibition of swelling thickness at 200 mg/kg, po after 180 mins", "format": "functional", "conditions": "3 h", "procedure,_shortened": "as §1"}, "[18]": {"system": "Mus musculus", "experiment": "Antiinflammatory activity against carrageenan-induced hind paw oedema in mouse assessed as inhibition of swelling thickness at 200 mg/kg, po after 90 mins", "format": "functional", "conditions": "1.5 h", "procedure,_shortened": "as §1"}, "[19]": {"system": "Escherichia coli", "experiment": "Antibacterial activity against Escherichia coli ATCC 25922 after 24 hrs by broth microdilution test", "format": "functional", "conditions": "ATCC 25922, 24 h", "procedure,_shortened": "as §2"}, "[20]": {"system": "Mus musculus", "experiment": "Antiinflammatory activity against carrageenan-induced hind paw oedema in mouse assessed as swelling thickness at 50 mg/kg, po after 180 mins", "format": "functional", "procedure,_shortened": "as §1"}, "[21]": {"system": "Pichia kudriavzevii", "experiment": "Antifungal activity against Candida krusei ATCC 6258 after 48 hrs by broth microdilution test", "format": "functional", "conditions": "ATCC 6258, 48 h", "procedure,_shortened": "as §3"}, "[22]": {"system": "Mus musculus", "experiment": "Antiinflammatory activity against carrageenan-induced hind paw oedema in mouse assessed as inhibition of swelling thickness at 10 mg/kg, po after 360 mins", "format": "functional", "conditions": "6 h", "procedure,_shortened": "as §1"}, "[23]": {"system": "Mus musculus", "experiment": "Antiinflammatory activity against carrageenan-induced hind paw oedema in mouse assessed as inhibition of swelling thickness at 10 mg/kg, po after 270 mins", "format": "functional", "conditions": "4.5 h", "procedure,_shortened": "as §1"}, "[24]": {"system": "Mus musculus", "experiment": "Antiinflammatory activity against carrageenan-induced hind paw oedema in mouse assessed as inhibition of swelling thickness at 10 mg/kg, po after 180 mins", "format": "functional", "conditions": "3 h", "procedure,_shortened": "as §1"}, "[25]": {"species_on_record": "Mus musculus", "experiment": "animal or person", "conditions": "po, 1.5 h, read-out: Inhibition"}}}
{"smiles": "Cc1ccc(/C=N/NC(=O)Cn2c(=O)oc3ccc(C)cc32)cc1", "values": [{"measurement": "Activity", "setting": "[1]", "value": 103.8, "unit": "%"}, {"measurement": "MIC", "setting": "[2]", "value": 512, "unit": "µg/mL"}, {"measurement": "Activity", "setting": "[3]", "value": 92, "unit": "%"}, {"measurement": "Activity", "setting": "[4]", "value": 83.6, "unit": "%"}, {"measurement": "inhibition in vivo at 100 mg/kg", "setting": "[5]", "value": 69.7, "unit": "%"}, {"measurement": "MIC", "setting": "[6]", "value": 128, "unit": "µg/mL"}, {"measurement": "Activity", "setting": "[7]", "value": 89.1, "unit": "%"}, {"measurement": "inhibition in vivo at 100 mg/kg", "setting": "[8]", "value": 52.9, "unit": "%"}, {"measurement": "MIC", "setting": "[9]", "value": 128, "unit": "µg/mL"}, {"measurement": "MIC", "setting": "[10]", "value": 256, "unit": "µg/mL"}, {"measurement": "inhibition in vivo at 100 mg/kg", "setting": "[11]", "value": 9.4, "unit": "%"}, {"measurement": "MIC", "setting": "[12]", "value": 256, "unit": "µg/mL"}, {"measurement": "inhibition in vivo at 100 mg/kg", "setting": "[13]", "value": 77.8, "unit": "%"}, {"measurement": "Activity", "setting": "[14]", "value": 73.8, "unit": "%"}, {"measurement": "inhibition in vivo at 100 mg/kg", "setting": "[15]", "value": 12.6, "unit": "%"}, {"measurement": "Activity", "setting": "[16]", "value": 98, "unit": "%"}, {"measurement": "inhibition in vivo at 200 mg/kg", "setting": "[17]", "value": 33.3, "unit": "%"}, {"measurement": "inhibition in vivo at 200 mg/kg", "setting": "[18]", "value": 17.1, "unit": "%"}, {"measurement": "MIC", "setting": "[19]", "value": 128, "unit": "µg/mL"}, {"measurement": "Activity", "setting": "[20]", "value": 86.8, "unit": "%"}, {"measurement": "MIC", "setting": "[21]", "value": 128, "unit": "µg/mL"}]}
{"smiles": "COc1ccc2c(c1)c(CC(=O)O)c(C)n2C(=O)c1ccc(Cl)cc1", "note": "[INDOMETHACIN]", "values": [{"measurement": "inhibition in vivo at 10 mg/kg", "setting": "[22]", "value": 41.6, "unit": "%"}, {"measurement": "inhibition in vivo at 10 mg/kg", "setting": "[23]", "value": 46.3, "unit": "%"}, {"measurement": "inhibition in vivo at 10 mg/kg", "setting": "[24]", "value": 43, "unit": "%"}, {"measurement": "inhibition in vivo at 10 mg/kg", "setting": "[25]", "value": 42, "unit": "%"}]}
